Assays:
[1] = molecular target: T1, Adrenergic receptor alpha-1 (Rattus norvegicus, UniProt P15823+P23944+P43140); assay: Binding affinity towards alpha-1 adrenergic receptor; type: protein assay
T1 sequence (P15823 whole entry): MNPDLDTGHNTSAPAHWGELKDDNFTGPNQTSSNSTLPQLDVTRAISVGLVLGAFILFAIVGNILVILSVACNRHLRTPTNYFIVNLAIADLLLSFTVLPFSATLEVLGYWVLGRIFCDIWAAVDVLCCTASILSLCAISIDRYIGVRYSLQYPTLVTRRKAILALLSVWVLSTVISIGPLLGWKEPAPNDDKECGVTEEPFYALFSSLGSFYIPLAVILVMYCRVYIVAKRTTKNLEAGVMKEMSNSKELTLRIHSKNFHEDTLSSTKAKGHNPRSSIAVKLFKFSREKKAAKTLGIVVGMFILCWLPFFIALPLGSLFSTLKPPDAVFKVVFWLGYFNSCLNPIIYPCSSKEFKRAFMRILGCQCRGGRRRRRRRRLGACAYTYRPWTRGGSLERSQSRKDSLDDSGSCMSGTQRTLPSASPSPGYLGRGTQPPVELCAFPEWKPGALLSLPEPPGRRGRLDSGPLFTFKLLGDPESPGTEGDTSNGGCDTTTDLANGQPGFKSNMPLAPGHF
T1 sequence (P23944 whole entry): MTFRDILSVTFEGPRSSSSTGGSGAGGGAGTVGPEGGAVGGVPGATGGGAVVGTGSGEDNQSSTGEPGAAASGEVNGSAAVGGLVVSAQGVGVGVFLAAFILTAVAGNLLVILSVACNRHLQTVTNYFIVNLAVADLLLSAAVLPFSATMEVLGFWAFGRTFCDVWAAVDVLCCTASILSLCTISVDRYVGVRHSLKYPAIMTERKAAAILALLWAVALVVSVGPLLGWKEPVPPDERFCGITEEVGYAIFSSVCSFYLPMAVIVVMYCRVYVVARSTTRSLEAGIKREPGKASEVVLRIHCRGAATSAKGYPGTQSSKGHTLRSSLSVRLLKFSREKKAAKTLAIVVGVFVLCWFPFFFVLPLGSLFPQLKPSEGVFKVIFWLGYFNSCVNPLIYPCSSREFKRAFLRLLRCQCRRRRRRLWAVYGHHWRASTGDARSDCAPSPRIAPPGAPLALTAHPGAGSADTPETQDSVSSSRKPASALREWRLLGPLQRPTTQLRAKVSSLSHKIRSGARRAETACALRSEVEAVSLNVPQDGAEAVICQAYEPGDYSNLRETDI
T1 sequence (P43140 whole entry): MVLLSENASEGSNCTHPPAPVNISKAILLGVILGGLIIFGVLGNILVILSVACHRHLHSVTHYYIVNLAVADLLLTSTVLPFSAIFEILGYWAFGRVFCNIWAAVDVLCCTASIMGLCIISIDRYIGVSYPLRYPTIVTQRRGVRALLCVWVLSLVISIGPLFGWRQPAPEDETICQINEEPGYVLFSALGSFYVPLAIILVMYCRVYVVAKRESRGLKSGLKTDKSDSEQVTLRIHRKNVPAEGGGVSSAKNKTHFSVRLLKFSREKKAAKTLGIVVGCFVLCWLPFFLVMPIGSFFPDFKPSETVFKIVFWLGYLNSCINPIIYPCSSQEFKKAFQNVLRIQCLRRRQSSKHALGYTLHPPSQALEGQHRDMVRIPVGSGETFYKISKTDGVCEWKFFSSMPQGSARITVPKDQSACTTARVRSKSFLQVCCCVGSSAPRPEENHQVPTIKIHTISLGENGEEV

Mus musculus [2] = species on record: Mus musculus; assay: Antagonism of tetrabenazine (TBZ)-induced depression measured in mice by motor activity; type: functional
Summary of the method: (§1)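 Nonfasted male Swiss Webster mice, 18–24 g, ten per dose level and in saline controls. Test compound given ip 30 min before tetrabenazine 32 mg/kg ip; dose expressed as free base. Motor activity and ptosis scored. Control response ≤90% corrected by Abbott's formula.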

[3] = molecular target: Sodium-dependent dopamine transporter (Rattus norvegicus, UniProt P23977); assay: Inhibition of the uptake of tritiated dopamine (DA) in rat synaptosomes; type: subcellular, Brain
Sodium-dependent dopamine transporter, sequence (P23977 whole entry): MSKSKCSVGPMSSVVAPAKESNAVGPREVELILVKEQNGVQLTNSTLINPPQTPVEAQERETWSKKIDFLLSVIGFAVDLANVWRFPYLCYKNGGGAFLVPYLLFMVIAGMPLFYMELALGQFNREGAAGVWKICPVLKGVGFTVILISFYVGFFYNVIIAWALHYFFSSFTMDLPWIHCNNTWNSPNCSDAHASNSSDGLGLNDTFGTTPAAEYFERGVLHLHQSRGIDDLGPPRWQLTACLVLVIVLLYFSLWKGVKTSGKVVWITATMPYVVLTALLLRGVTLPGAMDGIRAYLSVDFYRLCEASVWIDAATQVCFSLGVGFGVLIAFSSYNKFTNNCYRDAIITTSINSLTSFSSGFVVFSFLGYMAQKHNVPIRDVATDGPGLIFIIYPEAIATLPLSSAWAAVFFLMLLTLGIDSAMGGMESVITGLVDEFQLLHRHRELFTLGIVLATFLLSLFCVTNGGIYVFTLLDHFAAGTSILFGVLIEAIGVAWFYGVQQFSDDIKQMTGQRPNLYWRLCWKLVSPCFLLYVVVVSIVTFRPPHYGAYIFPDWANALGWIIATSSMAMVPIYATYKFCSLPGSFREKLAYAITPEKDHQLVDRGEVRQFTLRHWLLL

Mus musculus [4] = species on record: Mus musculus; assay: Antagonism of tetrabenazine (TBZ)-induced depression in mice measured for ptosis; type: functional; summary of the method: as §1
[5] = molecular target: Norepinephrine transporter (Rattus norvegicus) (UniProt Q9WTR4); assay: Ability to inhibit the uptake of [3H]norepinephrine (NE) 0.1 uM concentration at rat brain synaptosomes; type: functional, subcellular
Norepinephrine transporter (Rattus norvegicus), sequence (Q9WTR4 as listed by the source): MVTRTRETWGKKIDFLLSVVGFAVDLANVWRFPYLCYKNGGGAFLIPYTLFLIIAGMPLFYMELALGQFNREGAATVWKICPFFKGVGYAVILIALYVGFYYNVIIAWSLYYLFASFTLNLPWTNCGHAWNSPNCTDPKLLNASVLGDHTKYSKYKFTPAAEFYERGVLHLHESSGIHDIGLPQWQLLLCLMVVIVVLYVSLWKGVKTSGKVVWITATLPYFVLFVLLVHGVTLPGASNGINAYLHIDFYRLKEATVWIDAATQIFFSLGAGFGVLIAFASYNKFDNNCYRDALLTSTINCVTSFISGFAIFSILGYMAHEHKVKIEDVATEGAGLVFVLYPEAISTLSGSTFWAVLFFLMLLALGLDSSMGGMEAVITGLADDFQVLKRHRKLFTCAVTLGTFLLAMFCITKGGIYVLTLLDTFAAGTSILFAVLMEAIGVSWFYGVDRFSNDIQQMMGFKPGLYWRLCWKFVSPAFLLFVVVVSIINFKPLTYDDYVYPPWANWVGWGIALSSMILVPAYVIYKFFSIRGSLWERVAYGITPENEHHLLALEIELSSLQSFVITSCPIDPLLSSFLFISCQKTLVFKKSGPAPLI
Summary of the method: (§2)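 Male Wistar rat brain synaptosomes (P2 fraction): hypothalamus for NE, striatum for DA, cerebral cortex for 5-HT. Buffer is Tris- or HEPES-buffered salt medium with glucose, ascorbate and nialamide, pH 7.4 at 37 °C. Preincubated 10 min at 37 °C with compound. Uptake started with [3H]NE 100–300 nM, [3H]DA 50–300 nM or [3H]5-HT 100–200 nM, incubated 3 min (DA) or 6–10 min (NE, 5-HT). Blanks held on ice. Filtered, counted by scintillation.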

[6] = molecular target: Sodium-dependent serotonin transporter (Rattus norvegicus) (UniProt P31652); assay: Ability to inhibit the uptake of [3H]- serotonin(5-HT) 0.1 uM concentration at rat brain synaptosomes; type: functional, subcellular; summary of the method: as §2
Sodium-dependent serotonin transporter (Rattus norvegicus), sequence (P31652 whole entry): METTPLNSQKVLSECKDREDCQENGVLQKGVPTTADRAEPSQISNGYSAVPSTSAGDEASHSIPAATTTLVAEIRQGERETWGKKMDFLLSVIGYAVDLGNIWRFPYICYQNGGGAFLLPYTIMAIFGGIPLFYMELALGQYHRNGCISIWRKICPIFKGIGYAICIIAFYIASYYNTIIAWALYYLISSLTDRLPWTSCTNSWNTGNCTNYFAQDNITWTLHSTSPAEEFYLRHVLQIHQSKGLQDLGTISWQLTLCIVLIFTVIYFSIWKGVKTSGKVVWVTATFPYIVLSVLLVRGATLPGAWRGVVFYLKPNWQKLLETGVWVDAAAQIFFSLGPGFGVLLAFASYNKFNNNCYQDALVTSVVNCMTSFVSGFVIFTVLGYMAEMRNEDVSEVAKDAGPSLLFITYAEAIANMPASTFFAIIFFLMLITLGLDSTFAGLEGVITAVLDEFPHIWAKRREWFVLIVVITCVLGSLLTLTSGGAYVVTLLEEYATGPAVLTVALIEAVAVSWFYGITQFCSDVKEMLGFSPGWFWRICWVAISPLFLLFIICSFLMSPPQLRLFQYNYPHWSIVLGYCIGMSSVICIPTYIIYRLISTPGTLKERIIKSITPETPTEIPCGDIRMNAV

[7] = molecular target: Sodium-dependent dopamine transporter (Rattus norvegicus) (UniProt P23977); assay: Ability to inhibit the uptake of [3H]dopamine (DA) 0.1 uM concentration at rat brain synaptosomes; type: functional, subcellular; summary of the method: as §2
Sodium-dependent dopamine transporter (Rattus norvegicus), sequence (P23977 whole entry): as the sequence (P23977 whole entry) above

[8] = molecular target: Norepinephrine transporter (Rattus norvegicus, UniProt Q9WTR4); assay: Inhibition of uptake of tritiated norepinephrine (NE) in rat synaptosomes; type: subcellular, Brain
Norepinephrine transporter, sequence (Q9WTR4 whole entry): as the sequence (Q9WTR4 as listed by the source) above

Mus musculus [9] = species on record: Mus musculus; assay: Gross behavioral effects ascertained in mice; W indicates weak stimulant or depressant activity of little significance.; type: functional, organism-based
Summary of the method: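 Male Swiss Webster mice, 18–24 g, three per dose, given ip doses of 1, 3, 10, 30, 100 and 300 mg/kg. Observed for gross behavior and held for 4 days. Scored as weak (W), stimulant (S), depressant (D) or convulsant (C).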

[10] = molecular target: D(2) dopamine receptor (Rattus norvegicus) (UniProt P61169); assay: Binding affinity towards dopamine receptor D2 at 1.0 uM concentration
D(2) dopamine receptor (Rattus norvegicus), sequence (P61169 whole entry): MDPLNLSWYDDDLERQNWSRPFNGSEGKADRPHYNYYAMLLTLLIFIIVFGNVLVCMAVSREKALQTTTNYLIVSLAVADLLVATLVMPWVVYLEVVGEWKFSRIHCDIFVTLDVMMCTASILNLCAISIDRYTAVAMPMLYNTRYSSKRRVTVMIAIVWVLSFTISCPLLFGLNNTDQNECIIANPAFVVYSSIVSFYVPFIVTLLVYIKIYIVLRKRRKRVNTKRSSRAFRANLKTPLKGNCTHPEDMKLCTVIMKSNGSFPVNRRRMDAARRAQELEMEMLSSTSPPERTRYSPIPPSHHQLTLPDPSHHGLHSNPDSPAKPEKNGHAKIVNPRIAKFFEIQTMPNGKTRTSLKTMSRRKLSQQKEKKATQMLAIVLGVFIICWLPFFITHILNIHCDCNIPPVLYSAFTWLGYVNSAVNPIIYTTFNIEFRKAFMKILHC
Summary of the method: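 Rat brain crude synaptic membranes in 20 mM NaHEPES pH 7.5. Ligands: α1 cortex […] 0.4 nM, nonspecific with (-)-NE 100 μM, 30 min at 25 °C. […] D2 striatum [3H]spiperone 0.05 nM with (+)-butaclamol 1 μM, 45 min at 37 °C. S1 cortex [3H]5-HT 1 nM plus glutathione and MgCl2, with 5-HT 10 μM, 20 min at 37 °C. […] Samples filtered on GF/B and counted.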

SMILES	Ki [1] [nM]	ED50 (Mus musculus [2]) [mg/kg]	Ki [3] [nM]	ED50 (Mus musculus [4]) [mg/kg]	inhibition [5] [%]	inhibition [6] [%]	inhibition [7] [%]	Ki [8] [nM]	ED50 (Mus musculus [2]; Mus musculus, read-out: ED50) [mg/kg]	behavior (Mus musculus [9])	ED50 (Mus musculus [4]; Mus musculus, read-out: ED50) [mg/kg]	inhibition [10] [%]
c1ccc([C@@H]2CN3CCC[C@@H]3c3ccccc32)cc1 (stereo in doubt; (+)-7b)	83	0.59	4.4	0.05	–	–	–	–	–	–	–	–
O=C(O)c1ccccc1[C@@H]1CN2CCC[C@@H]2c2ccccc21	–	–	–	–	0	6	3	–	–	–	–	–
FC(F)(F)c1cccc([C@@H]2CN3CCC[C@@H]3c3ccccc32)c1 (stereo in doubt; (-)-37b)	30	–	7690	–	–	–	–	2570	–	–	–	–
Br.Oc1ccccc1[C@@H]1CN2CCC[C@@H]2c2ccccc21	–	–	360	–	–	–	–	8.8	> 3	Weak	~2	–
C[C@@]12CCCN1C[C@H](c1ccc(Cl)cc1)c1ccccc12	–	–	7.6	–	–	–	–	3.8	6.8	Weak	1.5	–
CC(=O)Nc1ccc([C@@H]2CN3CCC[C@H]3c3ccccc32)cc1	–	–	–	–	27	–	57	–	4.4	Weak	1.8	–
Br.COc1ccc([C@@H]2CN3CCC[C@H]3c3ccccc32)cc1	–	–	119	–	–	–	–	27.6	~50	Weak	3	–
Br.CCCCc1ccc([C@@H]2CN3CCC[C@H]3c3ccccc32)cc1	–	–	–	–	13	3	5	–	> 30	Weak	–	–
Br.c1ccc([C@@H]2Cc3ccccc3[C@@H]3CCCN23)cc1	–	–	–	–	7	–	0	–	> 30	Weak	0.87	–
Br.Cn1ccc2c1[C@@H](c1ccccc1)CN1CCC[C@@H]21	–	–	9.8	–	–	–	–	7.5	2.4	Weak	~0.75	–
FC(F)(F)c1cccc([C@@H]2CN3CCC[C@@H]3c3cccc(Cl)c32)c1	–	–	–	–	–	5	8	~100	–	–	–	–
O=C(O)c1ccccc1[C@@H]1CN2CCC[C@H]2c2ccccc21	–	–	–	–	1	1	5	–	–	–	–	–
CCCCc1ccc([C@@H]2CN3CCC[C@@H]3c3ccccc32)cc1	–	–	230	–	–	–	–	29.9	> 60	Weak	9.1	–
Br.O[C@@]1(c2ccccc2)CN2CCC[C@H]2c2ccccc21	–	–	258	–	–	–	–	40.8	~25	Weak	6.2	–
c1ccc([C@@H]2CN3CCC[C@@H]3c3ccccc32)cc1 (stereo in doubt; (-)-7b)	262	>30	1340	8.3	–	–	–	–	–	–	–	–
Br.COc1ccc([C@@H]2CN3CCC[C@@H]3c3ccccc32)cc1	–	–	5.2	–	–	–	–	0.79	0.27	Weak	0.03	–

SMILES	Ki [1] [nM]	ED50 (Mus musculus [2]) [mg/kg]	Ki [3] [nM]	ED50 (Mus musculus [4]) [mg/kg]	inhibition [5] [%]	inhibition [6] [%]	inhibition [7] [%]	Ki [8] [nM]	ED50 (Mus musculus [2]; Mus musculus, read-out: ED50) [mg/kg]	behavior (Mus musculus [9])	ED50 (Mus musculus [4]; Mus musculus, read-out: ED50) [mg/kg]	inhibition [10] [%]
Cc1ccccc1[C@@H]1CN2CCC[C@H]2c2ccccc21	–	–	–	–	12	-6	-1	–	–	–	–	–
Br.Oc1ccc([C@@H]2CN3CCC[C@H]3c3ccccc32)cc1O	–	–	32.6	–	–	–	–	22.3	> 30	Partial stimulant	1.8	6
C[C@@]12CCCN1C[C@@H](c1ccc(Cl)cc1)c1ccccc12	–	–	~100	–	–	21	–	~100	–	Weak	–	–
FC(F)(F)c1cc([C@@H]2CN3CCC[C@@H]3c3ccccc32)cc(C(F)(F)F)c1	–	–	–	–	58	25	5	–	–	–	–	–
COc1cccc2c1[C@H](c1ccccc1)CN1CCC[C@H]21	–	–	12.3	–	–	–	–	11.5	10	Weak	1.2	–
Br.F[C@]1(c2ccccc2)CN2CCC[C@H]2c2ccccc21	–	–	–	–	–	6	26	30.7	~3	Weak	1.2	–
Clc1ccc([C@@H]2CN3CCC[C@H]3c3ccccc32)cc1Cl	–	–	30.8	–	–	–	–	16	~41	Weak	8	–
FC(F)(F)c1ccccc1[C@@H]1CN2CCC[C@H]2c2ccccc21	–	–	–	–	12	4	0	–	–	–	–	–
Br.O=[N+]([O-])c1ccc([C@@H]2CN3CCC[C@@H]3c3ccccc32)cc1	–	–	94.2	–	–	–	–	3.4	0.17	Weak	0.08	–
Clc1ccc([C@@H]2CN3CCC[C@H]3c3cc(Cl)ccc32)cc1	–	–	65.1	–	–	–	–	33.8	> 100	Weak	~37	–
C[C@H]1[C@H](c2ccccc2)c2ccccc2[C@@H]2CCCN21	–	–	–	–	62	15	17	–	~30	Weak	3.3	–
N#Cc1ccccc1[C@@H]1CN2CCC[C@@H]2c2ccccc21	–	–	–	–	71	6	33	–	> 3	–	> 3	–
FC(F)(F)c1cc([C@@H]2CN3CCC[C@H]3c3ccccc32)cc(C(F)(F)F)c1	–	–	–	–	0	-3	-3	–	–	–	–	–
Br.FC(F)(F)c1ccccc1[C@@H]1CN2CCC[C@@H]2c2ccccc21	–	–	–	–	42	2	14	–	> 3	–	> 3	–
CSc1ccc([C@@H]2CN3CCC[C@@H]3c3ccccc32)cc1 (stereo in doubt; (-)-48b)	–	–	–	–	–	–	–	–	–	–	–	5
c1ccc(C[C@@H]2CN3CCC[C@H]3c3ccccc32)cc1	–	–	–	–	100	-3	15	–	–	–	–	–
